Screening data: PubChem, several laboratories
SR-BI uptake up: SR-BI HDL lipid transfer activation. activation, % at 12.5 µM. AID 504775. CHO ldlA[mSR-BI] cells, DiI-HDL uptake fluorescence, 3 h; 100 = double the neutral-control signal. hit rate 0.096% among 320,000;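 active = mean replicate activation of at least 60% and every replicate at or above 60%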;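 note: 0% = median plate neutral-control signal and 100% = twice that signal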
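Material: SR-BI-overexpressing, LDLR-lacking CHO cells; schedule: compound exposure 3 h, 37 °C; reagent: DiI-labelled HDL at 10 µg/mL final; technique: bottom-read fluorescence, 550/595 nm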
SR-BI HDL uptake: blocks mouse SR-BI lipid uptake from DiI-HDL; inhibition, % at 12.5 µM; ldlA[mSR-BI] CHO cells, DiI-HDL uptake fluorescence, 3 h; Q61009; hit rate 0.96% among 320,000;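 active = mean replicate inhibition of at least 70% and a set share of replicates each scoring 70 or more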;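 note: 0% = median of neutral control wells and 100% = median of positive control wells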
Vif inh: inhibitors of HIV Vif | HEK293T cells, Vif self-association by quenched fluorescence, imaging, 24 h | inhibition, % at 7.49 µM | hit rate 0.35% among 340,000; in the data active = inhibition above about 50%, passing the limit was not always enough
V-ATPase pH: yeast V-ATPase proton transport regulation by pHLuorin; S. cerevisiae, pHLuorin cytosolic pH fluorescence; AID 504577; hit rate 0.37% among 350,000; response, % at 10 µM; in the data active = response mostly above about 7.3%, no sharp cut-off; inactive = mostly below about 5.4%; note: actives read high
NTR1 agonist: activates human neurotensin receptor 1 | P30989 | NTR1-U2OS beta-arrestin-GFP spot imaging, agonist mode | activation, % at 20 µM | hit rate 0.17% among 330,000 | AID 493036;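 active = activation at or above 40% of the spot to cytoplasm intensity ratio, with at least 20 cells analyzed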;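 note: 0% = DMSO without peptide and 100% = 100 nM NTR1 peptide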
Target sequence (P30989 whole entry, looked up): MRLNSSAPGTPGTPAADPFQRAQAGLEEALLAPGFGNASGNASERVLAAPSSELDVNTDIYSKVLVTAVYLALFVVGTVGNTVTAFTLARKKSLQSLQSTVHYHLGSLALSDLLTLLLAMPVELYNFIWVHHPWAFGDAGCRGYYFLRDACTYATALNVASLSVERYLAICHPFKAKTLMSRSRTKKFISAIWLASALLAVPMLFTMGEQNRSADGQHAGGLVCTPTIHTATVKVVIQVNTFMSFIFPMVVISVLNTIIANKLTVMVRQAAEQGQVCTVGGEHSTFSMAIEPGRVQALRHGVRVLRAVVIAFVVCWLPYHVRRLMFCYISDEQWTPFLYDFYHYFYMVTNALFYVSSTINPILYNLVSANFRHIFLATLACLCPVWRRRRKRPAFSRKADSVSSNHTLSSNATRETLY
CaV13 FRET inh: Disruptors of the CACNA1D IQ motif to Ca2+-dependent inactivation inhibitor domain association, primary screening, Förster resonance energy transfer in intact living …; HEK cells, CFP/YFP FRET ICDI-IQ, plate reader, 10 min; percent FRET-ratio fall versus neutral wells; inhibition, % at 12.3 µM; hit rate 0.098% among 340,000;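 active = mean replicate inhibition of at least 30% and at least 1% of replicates passing that level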;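 note: 0% = median of the neutral control wells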
The depositor's hits bear a star; x = no result shown; + = active, no number. Rows were chosen to be rich in hits. Some 1.7% of all compounds tested hit in one or more screens of this group.

SMILES	SR-BI uptake up	SR-BI HDL uptake	Vif inh	V-ATPase pH	NTR1 agonist	CaV13 FRET inh
O=c1[nH]c2ccc(NCc3ccccc3OCc3ccc(Cl)cc3)cc2[nH]1	-71.7	71.7*	-5.4	1.5	6.1	-0.1
CCC(=O)N1CCN(c2ccc(NC(=O)c3ccc([N+](=O)[O-])o3)cc2)CC1	4.1	-4.1	72.9*	-4.6	x	1.9
COc1cc(C(=O)Oc2ccccc2/C=N/NC(=O)c2ccc(Cl)cc2Cl)cc(OC)c1OC	-82.4	82.4*	-3.1	-4.3	6.3	x
COc1cccc(C(=O)NCCCNC(=O)c2cccnc2)c1	6.3	-6.3	86.9*	-1.5	-1.8	-2.9
CCCc1cc(=O)oc2cc(OCC(=O)N(C)C)c(Cl)cc12	7.7	-7.7	-25.1	26.0*	0.1	-5.3
CC(C)CN(C(=O)c1cc(Cl)nc2ccccc12)C1CCS(=O)(=O)C1 (stereo not given)	10.2	-10.2	x	-5.3	0.4	-4.7
COc1ccc(-c2oc3ccccc3c2C#Cc2cncn2C)cc1	-78.9	78.9*	8.8	3.2	8.8	-5.2
COc1ccc(C(=O)Nc2sc(C)c(-c3ccccc3)c2C#N)cc1OC	-85.0	85.0*	-10.3	0.7	4.7	-3.4
COc1ccc(S(=O)(=O)N2CCCC2CNC(=O)C(=O)NC2CCCC2)cc1 (stereo not given)	x	x	-1.3	0.5	x	31.2*
c1ccc(CNC2CC3CCC2C3)cc1 (stereo not given)	-0.6	0.6	7.2	-2.9	x	-5.8
Cc1cnc(C(=O)N2CCCC(N3CCN(c4ccccc4C)CC3)C2)cn1 (stereo not given)	7.3	-7.3	1.8	2.4	0.4	-3.6
CC1(C)C2CCC1(C)C(OCCNCCOC(=O)Nc1ccccc1)C2 (stereo not given)	26.8	-26.8	-0.6	13.6*	6.4	-2.7
COc1cccc(C(C)(O)c2nc(-c3cccc4cccnc34)cs2)c1 (stereo not given)	x	x	0.6	x	x	-4.8
COc1ccc(O)c(/C=N/NC(=O)c2c(C)nnn2-c2nonc2N)c1	-100.6	100.6*	1.8	0.2	-0.5	5.1
CC1Cc2ccccc2N1C(=O)COC(=O)c1ccccc1NCCO (stereo not given)	-39.7	39.7	65.8*	-1.3	0.4	-5.7
Cc1ccccc1NC1=C/C(=N\S(=O)(=O)c2cccs2)c2ccccc2C1=O	-49.9	49.9	-20.9	1.2	40.3*	-5.8
COC(=O)c1cc(C(=O)OC)cc(-n2c(C)cc(C(=O)CC#N)c2C)c1	-76.3	76.3*	1.5	-1.0	0.0	x
CCCC1(C2CCCC2)NC(=O)NC1=O (stereo not given)	11.2	-11.2	96.8*	1.2	x	-5.1
C[C@@H]1ON(C)[C@H]2C[C@H]3c4[nH]c5cccc(-c6ccccc6F)c5c4CCN3C(=O)[C@@H]12	x	x	x	x	x	-9.6
O=C(Cn1c(=O)oc2cc(S(=O)(=O)N3CCCC3)ccc21)N1CCc2ccccc2C1	-44.4	44.4	12.3	7.8	-0.9	-5.7
O=C1C2C(C(=O)N1/N=C/c1ccc([N+](=O)[O-])o1)C1C=CC2C12CC2 (stereo not given)	9.9	-9.9	13.0	1.8	1.7	-6.0
C[C@H](NC(=O)c1[nH]cnc1C(=O)Nc1ccc(CNC(=O)OC(C)(C)C)cc1)C(=O)OC(C)(C)C	-28.8	28.8	-15.4	2.0	36.1	-5.5
COc1ccc(C2C(=O)c3ccccc3C2=Nc2ccc(Br)cc2)cc1 (stereo not given)	-94.1	94.1*	-6.6	-1.4	5.7	-5.0
Cc1cc(C)c2nc(NNC(=O)c3ccc(S(=O)(=O)N4CCc5ccccc5C4)cc3)sc2c1	-133.2	133.2*	-5.1	3.2	7.4	-7.0
COC(=O)C1=C(C)N(Cc2ccccc2C(F)(F)F)C(=NCc2ccc(C(F)(F)F)cc2)NC1c1ccc(C(F)(F)F)cc1 (stereo not given)	x	x	x	x	x	-5.8
SMILES	SR-BI uptake up	SR-BI HDL uptake	Vif inh	V-ATPase pH	NTR1 agonist	CaV13 FRET inh
CCN1C[C@@H]2[C@@H]3C(=O)N(C)C(=O)[C@@H]3[C@](CC)(C1=O)N2C(=O)c1ccc(C(C)(C)C)cc1	10.4	-10.4	1.6	-2.9	-1.4	-10.7
CC(=O)Oc1ccc(C(=O)Nc2ccccc2NC(=O)c2ccc(OC(C)=O)cc2)cc1	-58.8	58.8	5.7	-4.2	0.5	-18.4
O=C1/C(=C/c2ccc(N3CCOCC3)o2)SC(=Nc2ccccc2)N1CCc1c[nH]c2ccccc12	-87.3	87.3*	x	3.5	-2.5	x
Oc1ccc(-c2csc(Nc3ncccn3)n2)cc1	-11.1	11.2	-6.7	2.5	3.0	-1.7
Cc1ccc(NC(=O)CCn2c(=O)[nH]c3ccsc3c2=O)cc1	x	x	-0.6	-0.3	1.8	10.3
Cc1cc2c(c(=O)o1)[C@@]1(C(=O)N(C)c3c(Br)cccc31)C1=C(CCCC1=O)O2	x	x	x	x	x	-4.0
CCCCCn1c(=O)c(C(=O)OCC)c(O)c2ccccc21	25.5	-25.5	8.6	1.7	2.1	-4.7
CC(=O)N(Cc1ccccc1)c1nccs1	x	x	x	x	x	-11.6
O=C1C(Nc2ccccc2)=C2CCCC=C2N1c1ccccc1	-78.8	78.8*	2.2	2.2	1.9	-6.2
COc1ccc(CCNC(=O)CCN2C(=O)COc3ccccc32)cc1OC	-18.0	18.0	125.6*	-0.9	-0.4	-10.4
CSCCC(NS(=O)(=O)c1ccccc1F)C(=O)Nc1ccncc1 (stereo not given)	5.0	-5.0	14.6	-3.6	-0.8	-3.4
CC1Sc2ccc(S(=O)(=O)N3CCC(C(=O)NCC(C)c4ccccc4)CC3)cc2NC1=O (stereo not given)	132.7*	-132.7	10.0	5.0	-0.1	-6.7
CCOc1ccc(NC(=O)CN(C)C(=O)c2cc([N+](=O)[O-])ccc2Sc2ccccc2)cc1OCC	-76.7	76.7*	-3.8	-1.1	x	-6.5
Cc1cccc2cc(CN(CC3CCCO3)C(=O)NC3CCCCC3)c(=O)[nH]c12 (stereo not given)	33.1	-33.1	68.5*	-2.9	-0.3	-5.7
CC1=[N+](C)c2c(ccc3cccnc23)C1(C)C	97.3*	-97.3	4.2	1.2	x	-43.1
COc1ccc(Nc2c([N+](=O)[O-])ccc3c2=NC2(CCCCC2)N=3)cc1	-86.5	86.5*	3.7	-1.8	3.6	7.0
COc1c(Cl)cc(-c2noc(C)c2C(=O)NCc2ccc3c(c2)OCO3)cc1Cl	-6.0	6.0	15.3	-3.0	2.1	70.7*
O=C1c2[nH]nc(-c3ccccc3)c2C(c2cccc(C(F)(F)F)c2)N1c1ccccc1 (stereo not given)	x	x	x	x	x	-5.8
O=C(/C=C\c1ccccc1[N+](=O)[O-])Nc1ccccc1	-42.6	42.6	12.3	-4.5	1.7	0.5
C=CCN1C(=O)/C(=C2/Sc3ccc(OC)cc3N2C)SC1=Nc1cccc(O)c1	-102.0	102.0*	12.9	2.2	4.3	-5.2
CCOc1ccc(NC(=O)CN(C)C(=O)c2ccccc2OCCOc2ccccc2)cc1OCC	-82.1	82.1*	-3.9	-0.3	-0.8	-1.8
CC(C)c1c(C(=O)N/N=C/c2cccc3ccccc23)nnn1-c1nonc1N	-54.6	54.6	1.0	0.6	21.6	-2.2
